# Rows were chosen to be rich in hits. Some 4.8% of all compounds tested hit in one or more screens of this group.
# T cruzi repl – inhibitors of intracellular T. cruzi growth, primary screen, luminescence, NIH3T3 host cells. T. cruzi beta-gal in NIH3T3, 90 h. inhibition, % (concentration not given with the values). hit rate 1.4% among 300,000;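 active means mean inhibition across valid replicates above about 55%, limit read from the data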;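 further: signal also drops with host cell toxicity which is not excluded here; 0% = plate median of DMSO wells and 100% = zero luminescence signal; higher percent means less beta-gal luminescence so fewer parasites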
#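 Read-out: Parasite load inhibition, % | Test system: Mouse NIH/3T3 fibroblasts infected with β-gal-expressing T. cruzi Tulahuen C4 | Amount: 5,000 cells/well | Medium: DMEM, 2% fetal bovine serum | Signal: GalScreen β-gal luminescence, detergent lysis, 60 min | Timing: 3 h attach, ≥90 h co-culture | Also added: Tulahuen C4 trypomastigotes, 5000/well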
# WT yeast gro inh – growth inhibition of WT strain, primary screen, mitochondrial fusion inhibitor project, WT and mutant strains, chemical genetic. mitochondrial fusion phenotypic screen. inhibition, % at 10 µM. hit rate 2.1% among 190,000; in the data active means inhibition above about 58%; tested in S. cerevisiae
# Mot1-301 SUMO – yeast Mot1-301 growth rescue at high temperature, primary screen, SUMOylation pathway inhibitor project, S. cerevisiae, ATP luminescence, 38.5C; growth rescue, % at 18.8 µM; hit rate 1% among 320,000; S. cerevisiae Mot1-301 growth rescue; percent above DMSO median, 100 means doubled;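 active means every valid replicate shows activation above 250% relative to neutral control wells; inactive means the rest, any valid replicate at or below 250%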;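 further: OY570 slx delta 5 strain wells were the positive control but not used for scaling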
# Efflux pump inh – inhibitors of Candida efflux pumps in yeast, primary screen, S. cerevisiae, Nile Red, multiplex; hit rate 0.44% among 330,000; AID 485275, 2010; S. cerevisiae Candida pump triplex; inhibition, % at 10 µM;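 active means plate passing quality check with inhibition over a set limit, or well fluorescence over plate mean plus 4 SD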;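 further: Nile Red retained in pooled yeast measured as flow cytometry median fluorescence; 0% = buffer negative control and 100% = Enniatin B positive control; higher means more Nile Red kept so more efflux inhibition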
# Beta apoptosis – inhibitors of cytokine-induced beta cell apoptosis, primary screen, luminescence. hit rate 0.8% among 300,000. protection from apoptosis, % (test concentration not listed). INS-1E cytokine-induced death, ATP luminescence, 48 h; percent of positive-control rescue, neutral wells zero;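 active means Every replicate reaches about 75%, or at least half do and their mean reaches it too, limit read from the data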;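 further: 0% = cytokine-treated negative control wells and 100% = positive control rescue; higher means more ATP so stronger rescue from cytokine killing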
# CSC inhib – cancer stem cell viability inhibitors, primary screen, luminescence. cancer stem cell-like cells viability. inhibition, % at 7.5 µM. hit rate 1.1% among 300,000. AID 2717, 2010; in the data active means inhibition above about 75%; tested in HMLE shEcad cells
# Active calls of the source: *; · = not tested or not shown.
SMILES,T cruzi repl,WT yeast gro inh,Mot1-301 SUMO,Efflux pump inh,Beta apoptosis,CSC inhib
C[C@]12C[C@H](O)[C@@H](O)CC1=CCC1C2CC[C@@]2(C)C1CC[C@@H]2O (stereo not given in full),·,·,2.2,-0.2,-1.5,14.0
C/C=C1/C[N+]2(C)CCC34C(=C(C=O)[C@H]1C[C@@H]32)Nc1ccccc14 (stereo not given in full),·,·,-14.4,0.2,1.7,-2.3
CCc1c(C)nc(N)nc1N1N=C1SC(C(C)=O)C(C)=O,-6.3,-29.4,·,-0.2,-4.5,3.9
CN1CCN(Cc2nc3ccccc3n2C)CC1,35.7,-20.2,37.5,0.2,-2.2,-6.0
CCc1ccc(CN2CCN(Cc3ccc(SC)cc3)CC2)cc1,70.2*,47.7,261.4,-0.2,-0.5,49.6
Fc1cccc(CNCCc2c[nH]c3ccccc23)c1,3.7,·,-13.4,0.0,-4.5,-8.9
CN(C)C(=O)Oc1ccc2c(c1)O/C(=C\c1cccc(Cl)c1)C2=O,4.9,·,7.6,-0.1,-6.1,-6.0
COc1ccc2c3c1OC1[C@H](O)CCC4[C@@H](C2)N(C)CC[C@]314 (stereo not given in full),·,·,·,0.1,·,·
O=C(c1ccc(Cl)cc1)C1CCCN(Cc2ccc3ncccc3c2)C1 (stereo not given),35.5,54.5,257.8*,-0.1,3.2,9.3
CC(C)C(=O)Nc1ccc(N2CCN(C)CC2)c(F)c1,1.6,2.6,423.1*,0.2,3.9,-5.6
Cc1cc(-c2ccccc2)cc(C)[n+]1Cc1ccccc1,36.5,·,-31.5,-0.1,108.9*,-15.1
CCN(CC)C(=O)c1ccc(NC(=O)Nc2ccccc2F)cc1,-1.8,79.1,-71.0,-0.1,67.9,81.0*
CN1CCN(Cc2ccc3ccccc3c2)CC1,43.0,·,-8.4,0.0,-7.0,-5.7
Cc1cccc(CNCCc2c[nH]c3ccccc23)c1,35.8,·,285.6*,0.2,·,17.4
COc1ccc2ccc(O)c(CN3CC=C(c4ccccc4)CC3)c2c1,-21.9,60.9*,41.3,0.1,2.9,-12.8
O=c1c2ccccc2nc(/C=C/c2ccccc2)n1-c1ccccc1O,7.3,·,-7.1,0.5,3.3,90.3*
CCN(CC)C(=O)c1ccc(NC(=O)CCCSc2ccccc2)cc1,1.8,9.1,52.2,0.1,-5.5,-12.2
CC(=O)O[C@@]12CO[C@@H]1C[C@@H](O)[C@@]1(C)C(=O)[C@H](O)C3=C(C)[C@@H](OC(=O)[C@H](O)[C@@H](NC(=O)c4ccccc4)c4ccccc4)C[C@@](O)([C@@H](OC(=O)c4ccccc4)C12)C3(C)C (stereo not given in full),71.3*,·,-9.3,0.4,2.5,-2.2
O=C(O)c1ccccc1-c1ccc(C=C2C(=O)N(c3ccccc3)C(=S)N(c3ccccc3)C2=O)o1,-2.5,·,-5.3,0.1,0.2,6.6
CC1=NN(c2ccccc2)C(=O)/C1=C/c1c(O)[nH]c(=S)[nH]c1=O,-19.8,75.9*,-7.4,0.0,0.9,0.2
Nc1ccccc1Cl,·,·,113.1,0.1,-5.6,-18.1
CN1CCN(c2ccc(NC(=O)C(C)(C)C)cc2)CC1,-7.4,-17.0,5.3,0.0,0.8,-20.5
Cc1cccc(C)c1NC(=O)c1cccn(Cc2ccc3c(c2)OC(F)(F)O3)c1=O,22.5,60.8*,-8.1,0.0,·,1.4
CCC(C)C(=O)N[C@@H](c1ccccc1)[C@@H](O)C(=O)O[C@H]1C[C@@]2(O)[C@@H](OC(=O)c3ccccc3)C3[C@](C)(C(=O)[C@H](OC(C)=O)C(=C1C)C2(C)C)[C@@H](O)C[C@H]1OC[C@@]31OC(C)=O (stereo not given in full),57.0*,·,3.6,0.5,14.9,53.3
CCCCCn1c(=O)c(C(=O)NCc2ccccc2Cl)c(O)c2ccccc21,-56.0,·,-0.7,0.2,100.5*,4.1
SMILES,T cruzi repl,WT yeast gro inh,Mot1-301 SUMO,Efflux pump inh,Beta apoptosis,CSC inhib
CCCCCCOc1ccc(CN2CCN(C)CC2)cc1,68.3*,24.2,22.5,0.1,108.7*,·
CCCCn1c(=O)c(C(=O)NCc2ccc(Cl)cc2)c(O)c2ccccc21,22.1,·,-2.3,0.1,·,75.9*
O=C(NC1CONC1=O)OCC(Cl)(Cl)Cl (stereo not given),-0.8,-0.2,-1.4,0.1,41.4,76.9*
C[C@]12CCC3C(CC[C@H]4C[C@H](O)CC[C@]34C)C1C[C@@H](CCCCl)[C@@H]2O (stereo not given in full),·,·,-5.4,0.6,0.9,2.1
COc1cc2c(cc1OC)-c1c(OC)c(OC)c(OC)c3ccnc(c13)C2=O,20.4,5.8,11.3,·,89.2*,36.7
O=C(Nc1ccc(C(F)(F)F)cc1)c1cccn(Cc2ccc3c(c2)OC(F)(F)O3)c1=O,8.1,44.1,-19.9,-0.1,-2.1,90.1*
c1ccc2c3c([nH]c2c1)C1(CCNCC1)NCC3,-14.4,·,7.1,-0.2,87.5*,-1.6
NCc1cc(=O)[nH]o1,·,·,-1.1,-0.1,-3.4,1.8
C/C=C(\C)C(=O)N[C@@H](c1ccccc1)[C@@H](O)C(=O)O[C@H]1C[C@@]2(O)[C@@H](OC(=O)c3ccccc3)C3[C@](C)(C(=O)[C@H](OC(C)=O)C(=C1C)C2(C)C)[C@H](O)C[C@H]1OC[C@@]31OC(C)=O (stereo not given in full),56.4*,·,312.6,0.3,4.5,-10.8
Cn1ncnc2c(=O)n(C)c(=O)nc1-2,62.6*,·,-8.1,0.1,125.0*,175.7*
C[C@]12CCC3C(CC[C@H]4C[C@H](O)CC[C@]34C)C1C[C@H](O)[C@@H]2O (stereo not given in full),·,·,-2.3,0.0,2.7,-6.5
CC/C=C/CC(=O)N[C@@H](c1ccccc1)[C@@H](O)C(=O)O[C@H]1C[C@@]2(O)[C@@H](OC(=O)c3ccccc3)C3[C@](C)(C(=O)[C@H](OC(C)=O)C(=C1C)C2(C)C)[C@@H](O)C[C@H]1OC[C@@]31OC(C)=O (stereo not given in full),44.7,·,5.1,0.1,·,63.5
Cn1c(NN=O)nc2ccccc21,55.2*,-15.0,5.9,0.1,100.3*,114.9*
CCCCNC(=S)N1CCn2cccc2C1c1cccnc1 (stereo not given),64.6*,4.0,4.7,0.1,-3.1,8.7
C[C@]12CCC3C(CC[C@H]4C[C@@H](O)CC[C@]34C)C1C/C(=N/O)[C@@H]2O (stereo not given in full),·,·,6.6,0.0,13.3,-12.4
Clc1ccc(C(Cn2ccnc2)OCc2csc3c(Cl)cccc23)c(Cl)c1 (stereo not given),·,·,-7.9,0.1,86.5*,106.9*
CC(C)Oc1cccc(NC(=O)c2cccn(Cc3ccc4c(c3)OC(F)(F)O4)c2=O)c1,24.3,15.0,4.6,0.1,2.9,44.2

# Screening results deposited in PubChem by several laboratories.
